One compound from ChEMBL document CHEMBL4364270, “Structure-activity relationship studies on Bax activator SMBA1 for the treatment of ER-positive and triple-negative breast cancer” (Eur J Med Chem, 2019) can be followed below.

The subject of one assay is MCF-10A. In words: Antiproliferative activity against human MCF10A cells assessed as reduction in cell growth incubated for 72 hrs by MTT assay. The assay is classed as functional, cell-based. A digest of the protocol:
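MTT viability after 72 h exposure at indicated concentrations; cells seeded at 1×10^3 cells/well (T47D, MDA-MB-468, MCF-10A, MCF-7/ADR) in 96-well plates; quadruplicate wells, independently repeated three times; IC50 as mean ± SE of at least three experiments.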

Assay [1] relates to MDA-MB-231. Briefly: Inhibition of colony formation in triple negative human MDA-MB-231 cells at 1 uM supplemented with fresh medium containing compound every 72 hrs for 2 weeks by crystal violet staining based assay. It counts as functional, cell-based. The method, boiled down:
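Clonogenic assay: 800 cells per well seeded, treated after 24 h with 1 μM or DMSO vehicle, medium with compound renewed every 72 h for 2 weeks; PBS wash, 0.01% crystal violet 10 min, whole-well density digitally quantified; triplicate, one-way ANOVA, SD error bars.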

Assay [2] has as its system MDA-MB-231. Briefly: Induction of apoptosis in triple-negative human MDA-MB-231 cells assessed as upregulation of PARP1 cleavage incubated for 48 hrs by Western blot analysis. The assay is classed as functional, cell-based. The method, boiled down:
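Western blot: cells harvested after treatment, lysates quantified by Bradford (BSA standard), 30 µg protein resolved by SDS-PAGE, transferred to PVDF, blocked in 5% nonfat milk, probed overnight with anti-PARP-1, anti-cleaved PARP-1 or anti-cyclin D1 (1:1,000) and β-actin loading control; ECL visualization.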
(In general: A western blot detects proteins with antibodies after separation by electrophoresis.)

The subject of assay [3] is MCF7. In words: Induction of apoptosis in ER-positive human MCF7 cells assessed as decrease in cytosolic Bax level at 5 uM incubated for 48 hrs by Western blot analysis. It counts as functional, cell-based. A digest of the protocol: (§1)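 Western blot of MCF-7 (and MDA-MB-231 for cytosolic fractions) cells exposed to 5 μM over 0-48 h; 30 µg protein per lane on SDS-PAGE, PVDF transfer, 5% milk block, overnight primary antibodies (total Bax, p-Bax, active Bax 6A7, cytochrome C), ECL detection; cytosolic fraction used for cytochrome c and Bax.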

The subject of assay [4] is MCF7. Briefly: Potency index, ratio of IC50 of (E/Z)-2-(2-((2-nitro-9H-fluoren 9-ylidene)methyl)phenoxy)ethan-1-amine to IC50 of compound for antiproliferative activity against ER-positive human MCF7 cells assessed as reduction in cell growth incubated for 48 hrs by MTT assay. The assay is classed as functional.
The subject of assay [5] is MDA-MB-231. In words: Induction of apoptosis in triple-negative human MDA-MB-231 cells assessed as decrease in cytosolic Bax level at 5 uM incubated for 48 hrs by Western blot analysis. It counts as functional, cell-based. The method, boiled down: as §1
Assay [6] has as its system MDA-MB-231. In words: Potency index, ratio of SMBA1 IC50 to compound IC50 for antiproliferative activity against triple negative human MDA-MB-231 cells assessed as reduction in cell growth incubated for 48 hrs by MTT assay. The assay is classed as functional.
For assay [7], the system named is MDA-MB-231. In words: Potency index, ratio of IC50 of (E/Z)-2-(2-((2-nitro-9H-fluoren 9-ylidene)methyl)phenoxy)ethan-1-amine to IC50 of compound for antiproliferative activity against triple negative human MDA-MB-231 cells assessed as reduction in cell growth incubated for 48 hrs by MTT assay. The assay is classed as functional. (Formazan colour is commonly taken as a measure of viable cells.)

The test system of assay [8] is MCF7. In words: Potency index, ratio of SMBA1 IC50 to compound IC50 for antiproliferative activity against ER-positive human MCF7 cells assessed as reduction in cell growth incubated for 48 hrs by MTT assay. It counts as functional.
The subject of assay [9] is MCF7. Briefly: Antiproliferative activity against ER-positive human MCF7 cells assessed as reduction in cell growth at 1 uM incubated for 48 hrs by MTT assay relative to control. The assay is classed as functional. Conditions: MCF7, 48 h. The method, boiled down: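 MTT viability: MCF-7 and MDA-MB-231 seeded 1×10^4 cells/well, exposed to DMSO or 0.01-100 μM for 48 h; MTT (5 mg/mL in PBS) added 4 h, formazan dissolved in DMSO, OD 550 nm; quadruplicate wells; IC50 fitted for compounds giving >50% inhibition at 10 µM; at least three independent experiments.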

pIC50: −log10 of the molar value. Active and inactive are the calls of the source. The rule behind the calls is not given here.

The pIC50 is the IC50 on a negative log10 scale, so that one unit is a factor of ten. A word on the inhibition: it is the change of the read-out against control, counted positive when it falls. As for `NCCOc1ncccc1C=C1c2ccccc2-c2ccc([N+](=O)[O-])cc21`, the pIC50 in the assay on MCF-10A was 6.96. Also, in the assay with MDA-MB-231 [1], the inhibition result is “Active”. Moreover, the Activity result with MDA-MB-231 [2] was “Dose-dependent effect”. For the same compound, the result with MCF7 [3] and in the assay with MDA-MB-231 [5] was Active. Moreover, the “Ratio IC50” value is on record as 40 - 60 in the assay with MCF7 [4], 80 - 130 in the assay on MDA-MB-231 [6], 40 - 60 in the assay with MDA-MB-231 [7] and 80 - 130 in the assay with MCF7 [8]. Further, the inhibition at 1 µM in the assay with MCF7 [9] is above 50%.
